Source: PubChem BioAssay (Sanford-Burnham Center for Chemical Genomics)
Most compounds without a hit are left out; they make up all but 1.8% or so of the library.
HKDC1 inh – blocks human hexokinase HKDC1 activity. Q2TB90. recombinant HKDC1, G6PDH/diaphorase resazurin coupled fluorescence. inhibition, % at 20 µM. actives 0.16% (n = 340,000);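 active = inhibition above about 35% when tested at 20 µM, limit read from the data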;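 note: plate controls were DMSO wells with enzyme for no effect and DMSO wells lacking enzyme for full effect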
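Assay system – recombinant HKDC1 (HK5) hexokinase enzyme, produced in-house · Input – HKDC1 at 5 µg/mL · Reagent – glucose plus 1 mM ATP as hexokinase substrates · Timing – 90 min reaction incubation at room temperature, dark · Measured by – G6PDH/diaphorase-coupled fluorescence, 1 mM NADP, 100 µM resazurin, 525/613 nm · Benchmarks – DMSO-enzyme wells negative, buffer-substituted wells positive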
LMPTP inh – blocks human LMPTP phosphatase; recombinant LMPTP-A, OMFP fluorogenic substrate, fluorescence intensity; inhibition, % at 20 µM; actives 0.22% (n = 360,000);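 active = compounds that cut the enzyme signal by at least half of the control window in the single-dose screen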;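 note: plate controls were DMSO wells with enzyme plus substrate for no effect and substrate without enzyme for full effect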
Target sequence (P24666 whole entry, looked up): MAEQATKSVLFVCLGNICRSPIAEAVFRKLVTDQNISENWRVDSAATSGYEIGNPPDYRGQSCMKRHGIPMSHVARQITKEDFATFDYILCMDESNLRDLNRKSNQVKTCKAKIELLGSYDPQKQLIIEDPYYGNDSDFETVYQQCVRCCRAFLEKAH
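material = LMPTP-A | quantity = 0.625 nM enzyme | reagent = OMFP substrate, 400 µM final | buffer or medium = Bis-Tris pH 6.0, DTT, detergent | detection = endpoint fluorescence intensity from OMFP dephosphorylation | dosing = single 20 µM dose | read-out basis = % inhibition relative to no-enzyme and uninhibited control wells | control set = no-enzyme and uninhibited controls | timing = 50 min at room temperature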
DNMT1 inh – blocks human DNA methyltransferase DNMT1; P26358; DNMT1 molecular beacon, Hinp1I cleavage, fluorescence; inhibition (reported as % activation of signal), % at 10 µM; actives 0.83% (n = 360,000); in the data active = inhibition above about 50%
Scp1 inh – blocks human Scp-1 phosphatase activity; inhibition, % at 20 µM; actives 0.88% (n = 340,000); Recombinant Scp1, phosphopeptide, malachite green phosphate absorbance; Q9GZU7;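 active = inhibition above about 50% at 20 µM, limit read from the data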;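 note: plate controls were DMSO wells with enzyme for no effect and wells lacking enzyme for full effect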
Target sequence (Q9GZU7 76-261 limits assumed): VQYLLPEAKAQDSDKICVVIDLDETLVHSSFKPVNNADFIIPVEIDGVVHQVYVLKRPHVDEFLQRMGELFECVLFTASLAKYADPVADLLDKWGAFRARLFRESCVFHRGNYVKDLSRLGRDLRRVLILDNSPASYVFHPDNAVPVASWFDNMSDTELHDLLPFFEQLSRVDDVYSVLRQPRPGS
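Material – SCP-1 phosphatase catalytic domain, residues 76-261 · Buffer or medium – Acidic Tris acetate buffer with magnesium and detergent · Also added – Phospho 17-mer peptide substrate · Compound – single 20 µM dose, 1% DMSO · Times – 45 min room-temperature reaction, 5 min colour, 30 min stabiliser · Technique – Phosphate-binding colour reagent, absorbance read at 630 nm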
SUMO1 PPI mod – modulators of human SUMO1-mediated protein-protein interactions | inhibition, % at 20 µM | actives 0.33% (n = 360,000) | AID 602429 | SUMO1 binding to a labelled peptide, TR-FRET, 1 h | P63165; in the data active = inhibition above about 37%
Target sequence (P63165 whole entry, looked up): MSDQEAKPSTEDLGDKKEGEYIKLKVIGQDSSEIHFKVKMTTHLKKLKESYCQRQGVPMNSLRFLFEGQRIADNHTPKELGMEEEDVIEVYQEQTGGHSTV
STEP block – blocks human striatal-enriched tyrosine phosphatase. P54829. recombinant STEP, OMFP fluorogenic substrate, fluorescence. inhibition, % at 20 µM. actives 0.25% (n = 360,000). AID 588621;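 active = inhibition at 20 µM, scaled per plate between control wells, above about 37%, limit read from the data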;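 note: 0% = DMSO with enzyme and substrate and 100% = substrate only without enzyme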
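medium = Bis-Tris buffer pH 6.0, 2.5 mM DTT, 0.005% Tween 20 | test system = STEP (striatal-enriched tyrosine phosphatase) enzyme, cell-free | measure = normalized % inhibition | compound dosing = 20 µM, 1% DMSO | also added = 25 µM OMFP | schedule = reaction 20 min, ambient temperature | measured by = fluorescence read at 480 nm ex / 540 nm em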
DNMT1 inh conf – DNMT1 inhibition confirmation, single concentration; shares compounds with DNMT1 inh; DNMT1 molecular beacon HinP1I cleavage, fluorescence; inhibition, % at 10 µM; actives 8% (n = 2,300);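 active = average inhibition of at least 30% in the single-concentration confirmation test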
Beacon interf – counter-screen for DNMT1 inhibitors: spectral interference; shares compounds with DNMT1 inh; DNMT1 molecular beacon spectral interference counterscreen, fluorescence 485/520; activation (fluorescence interference), % at 10 µM; actives 1% (n = 2,300); AID 602387;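 active = activation of at least 30% at 10 µM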;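 note: DNMT1 catalytic domain with a HinP1I cleavage step and a FAM/dabcyl DNA beacon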
* = called active by the depositor.

How did C=CCn1cc(C(=O)N2CCN(c3ccccc3)CC2)c(=O)c2cc(S(=O)(=O)N3CCCC3)ccc21 do in these assays?
HKDC1 inh: 2; LMPTP inh: 0; DNMT1 inh: 0; Scp1 inh: 2; SUMO1 PPI mod: 11; STEP block: 3

What do the screens show for `CCCNc1cc(C)oc(=O)c1C(=O)CC`?
HKDC1 inh: -9; LMPTP inh: 0; DNMT1 inh: 1; Scp1 inh: 1; SUMO1 PPI mod: 0; STEP block: -2

What do the screens show for `C=CCn1c(C)cc(-c2csc(NC(=O)C3CCN(c4ncnc5sc(C)c(C)c45)CC3)n2)c1C`?
HKDC1 inh: -4; LMPTP inh: 1; DNMT1 inh: 65*; Scp1 inh: 6; SUMO1 PPI mod: -1; STEP block: 1; DNMT1 inh conf: 3; Beacon interf: -7

Results for Cc1cccc(NC(=O)c2cc3c(=O)n4ccccc4nc3n(CC(C)C)c2=N)c1 ?
HKDC1 inh: -1; LMPTP inh: 1; DNMT1 inh: 62*; Scp1 inh: 9; SUMO1 PPI mod: -1; STEP block: 1; DNMT1 inh conf: 1; Beacon interf: 2

Results for Cc1ccc(CC(=O)Nc2ncc([N+](=O)[O-])s2)cc1 ?
HKDC1 inh: 0; LMPTP inh: 0; DNMT1 inh: -1; Scp1 inh: -9; SUMO1 PPI mod: -20; STEP block: 2

What do the screens show for `O=C1CN(C(=O)NCC(=O)N[C@H](Cc2ccccc2)C(=O)O)c2ccccc2N1`?
HKDC1 inh: -1; LMPTP inh: -1; DNMT1 inh: 74*; Scp1 inh: -7; SUMO1 PPI mod: 2; STEP block: -1; DNMT1 inh conf: 1; Beacon interf: 6

Results for O=C(NC1CC1)C1CCN(S(=O)(=O)c2cc(Cl)ccc2Cl)CC1 ?
HKDC1 inh: -7; LMPTP inh: 0; DNMT1 inh: 5; Scp1 inh: -2; SUMO1 PPI mod: -1; STEP block: 1

How did COc1ccc(C(=O)OCC(=O)Nc2sccc2C(N)=O)cc1OC do in these assays?
HKDC1 inh: -2; LMPTP inh: 2; DNMT1 inh: -3; Scp1 inh: -11; SUMO1 PPI mod: 7; STEP block: -3

What do the screens show for `Cc1ccc(/C=N/NC(=O)c2cc3c(ccc4ccccc43)o2)cc1[N+](=O)[O-]`?
HKDC1 inh: 12; LMPTP inh: 0; DNMT1 inh: 80*; Scp1 inh: -7; SUMO1 PPI mod: -8; STEP block: -1; DNMT1 inh conf: -1; Beacon interf: -7

What do the screens show for `COC(=O)c1ccc(NC(=O)CCN2CCOCC2)cc1`?
HKDC1 inh: -4; LMPTP inh: -1; DNMT1 inh: 92*; Scp1 inh: -1; SUMO1 PPI mod: -4; STEP block: 1; DNMT1 inh conf: 2; Beacon interf: 3

How did O=C(Nc1ccncc1)c1sc2ccccc2c1Cl do in these assays?
HKDC1 inh: -3; LMPTP inh: -1; DNMT1 inh: 0; Scp1 inh: -2; SUMO1 PPI mod: -19; STEP block: -2

Results for CCN(CC)S(=O)(=O)c1ccc2c(c1)nc(-c1ccccn1)n2C ?
HKDC1 inh: -9; LMPTP inh: 0; DNMT1 inh: 3; Scp1 inh: 2; SUMO1 PPI mod: -3; STEP block: 3

Results for COc1cc(C=O)ccc1OCC(=O)Nc1ccc2c(c1)OCO2 ?
HKDC1 inh: -2; LMPTP inh: 0; DNMT1 inh: -3; Scp1 inh: 1; SUMO1 PPI mod: 1; STEP block: 0
